Reference: ChEMBL document CHEMBL1159310, “Indole and beta-carboline alkaloids from Geissospermum sericeum” (J Nat Prod, 2002)

Key:
KB = assay: Cytotoxicity against human KB cells after 48 hrs by MTT assay; assay type: cell-based
How it was run: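 Human KB cells (0.5 × 10^6 viable cells/mL in RPMI 1640 with 20% FCS) added to compound diluted in RPMI 1640 from […] DMSO stocks; 48 h at 37 °C. MTT (5 mg/mL) added for 15 min, supernatant discarded, cells solubilised in DMSO plus Sørensen's glycine buffer pH 10.5; OD read at 570 nm; IC50 by curve fitting.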

Plasmodium falciparum [1] = assay: Antiplasmodial activity against chloroquine-sensitive Plasmodium falciparum T9-96; assay type: functional, organism-based
Plasmodium falciparum [2] = assay: Antiplasmodial activity against chloroquine-resistant Plasmodium falciparum K1; assay type: functional, organism-based
Plasmodium falciparum [3] = assay: Selectivity for Plasmodium falciparum K1 to Plasmodium falciparum T9-96 as IC50 ratio; assay type: functional

| SMILES | IC50 (KB) [µM] | IC50 (Plasmodium falciparum [1]) [µM] | IC50 (Plasmodium falciparum [2]) [µM] | Ratio IC50 (Plasmodium falciparum [3]) |
| --- | --- | --- | --- | --- |
| CC[C@@H]1CN2CC[C@@]34C(=Nc5ccccc53)[C@@H](CO)[C@H]1C[C@H]24 | > 40 | 35.4 | 27.3 |  |
| CC[C@@H]1C[N+]2([O-])CC[C@]34c5ccccc5N[C@H]3[C@@H](CO)[C@H]1C[C@@H]42 (some centres undefined) | > 40 | > 40 | > 40 |  |
| CCN(CC)CCCC(C)Nc1ccnc2cc(Cl)ccc12 (centres undefined) [CHLOROQUINE] | 20.4 |  |  |  |
| CCc1ccc2c3[nH]c4ccccc4c3cc[n+]2c1.[Cl-] [FLAVOPEREIRINE] | 10.7 | 1.83 | 11.5 | 6.3 |
| CC[C@@H]1CN2CC[C@]34c5ccccc5N[C@H]3[C@@H](CO)[C@H]1C[C@H]24 [GEISSOSCHIZOLINE] | > 40 | > 40 | > 40 |  |
